Source: PubChem BioAssay
CHRM4 PAM = human M4 muscarinic receptor positive allosteric modulators, primary screen, CHO-K1 cells, Fluo-8 calcium fluorescence; Muscarinic acetylcholine receptor M4 (Homo sapiens), P08173; CHO-K1 hM4/Gqi5, ACh EC20; 0% = ACh EC20, 100% = maximal ACh; activation, % at 3 µM; hit rate 0.4% among 360,000; AID 624126, 2012;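 active = activation above its plate's cutoff, the mean activation of sample wells plus 3 SD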
CHRM5 antagonist = human M5 muscarinic receptor antagonists, primary screen, CHO cells, Fluo-8 calcium fluorescence; Muscarinic acetylcholine receptor M5 (Homo sapiens), P08912; CHO-hM5 cells, ACh EC80; inhibition, % at 3 µM; hit rate 0.59% among 360,000; AID 624040, 2012;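 active = inhibition above a per-plate cutoff, the mean of that plate's test compounds plus 3 SD, cut at about 27% in these data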;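 note: 0% = acetylcholine EC80 with DMSO and 100% = DMSO without agonist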
Target sequence (P08912 whole entry, looked up): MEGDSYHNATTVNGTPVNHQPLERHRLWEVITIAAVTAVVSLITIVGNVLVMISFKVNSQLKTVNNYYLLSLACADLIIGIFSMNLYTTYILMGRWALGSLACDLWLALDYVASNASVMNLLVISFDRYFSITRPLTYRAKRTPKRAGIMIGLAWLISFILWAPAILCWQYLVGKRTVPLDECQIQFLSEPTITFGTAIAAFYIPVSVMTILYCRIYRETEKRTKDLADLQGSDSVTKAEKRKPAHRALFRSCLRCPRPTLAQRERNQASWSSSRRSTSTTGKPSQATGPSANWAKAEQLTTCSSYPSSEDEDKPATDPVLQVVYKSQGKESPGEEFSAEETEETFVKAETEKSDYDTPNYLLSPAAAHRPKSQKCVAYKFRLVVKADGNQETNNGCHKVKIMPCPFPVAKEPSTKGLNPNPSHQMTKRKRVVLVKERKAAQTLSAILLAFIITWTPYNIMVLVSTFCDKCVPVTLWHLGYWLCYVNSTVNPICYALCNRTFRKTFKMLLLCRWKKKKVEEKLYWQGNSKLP
M4 ag = human M4 muscarinic receptor agonists, primary screen, CHO-K1 cells, Fluo-8 calcium fluorescence | activation, % at 3 µM | hit rate 0.14% among 360,000 | Muscarinic acetylcholine receptor M4 (Homo sapiens), P08173 | CHO-K1 hM4/Gqi5; vehicle 0%, full acetylcholine response 100%;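 active = activation above the run mean over all test wells plus 3 SD, cut at about 32% in these data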;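 note: peak over basal fluorescence ratio per well then scaled between controls; 0% = DMSO wells and 100% = acetylcholine at EC100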
CHRM4 antagonist = human M4 muscarinic receptor antagonists, primary screen, CHO cells, Fluo-8 calcium fluorescence | Muscarinic acetylcholine receptor M4 (Homo sapiens), P08173 | CHO-hM4 cells, ACh EC80 | inhibition, % at 3 µM | hit rate 0.73% among 360,000 | AID 624125, 2012;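 active = inhibition above its plate's cutoff, the mean inhibition of sample wells plus 3 SD, cut at about 27% in these data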;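 note: 0% = acetylcholine EC80 with DMSO and 100% = DMSO without agonist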
CHRM5 PAM = human M5 muscarinic receptor positive allosteric modulators, primary screen, CHO-K1 cells, Fluo-8 calcium fluorescence; hit rate 0.3% among 360,000; CHO-K1 hM5, ACh EC20 PAM; 0% = ACh EC20, 100% = ACh EC100; activation, % at 3 µM;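 active = activation above the run cutoff, the mean activation of all test compounds plus 3 SD, cut at about 18% in these data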
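Probe or stimulus: acetylcholine, EC20 level; Assay system: human M5 receptor in CHO-K1 cells; Schedule: compound preincubation 140 s before EC20 acetylcholine addition; Technique: intracellular calcium via Fluo-8 fluorescence; Dosing: single-point, 3 µM nominal; Read-out basis: percent activation from peak-over-basal fluorescence ratio, scaled EC20-to-EC100 acetylcholine; Repeats: one well per compound, no replicates.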
M5 ag = human M5 muscarinic receptor agonists, primary screen, CHO-K1 cells, Fluo-8 calcium fluorescence | Muscarinic acetylcholine receptor M5 (Homo sapiens), P08912 | CHO-K1 hM5 cells; 0% DMSO wells, 100% maximal acetylcholine response | activation, % at 3 µM | hit rate 0.19% among 360,000;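 active = activation above the run's mean over test compounds plus 3 SD, cut at about 23% in these data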;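 note: signal is peak over basal fluorescence ratio across the kinetic read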
An asterisk follows results filed as active. Hits are enriched below; roughly 1.8% of the tested compounds scored in any of these assays.

SMILES	CHRM4 PAM	CHRM5 antagonist	M4 ag	CHRM4 antagonist	CHRM5 PAM	M5 ag
O=C(CCCN1C(=O)c2ccccc2C1=O)Nc1ccc(S(=O)(=O)N2CCCCC2)cc1	4.7	-6.9	12.9	-20.4	3.2	1.7
CN(C)c1ccc(/C=C(/C#N)C(=O)Nc2nc3c(s2)CCN(Cc2ccccc2)C3)cc1	-4.7	24.3	13.7	8.8	-27.6	48.8*
COc1ccc(C(=O)NNC(=S)NC(=O)c2ccc(F)cc2)cc1Br	-18.9	1.7	93.4*	15.2	-27.9	67.6*
CN(C)N(Cc1ccccc1)C(=O)C(O)(c1ccccc1)c1ccccc1	-11.5	-1.6	9.7	-5.0	-11.6	-23.2
CC(C)[C@H](NC(=O)C1CCN(S(=O)(=O)c2ccccc2)CC1)C(=O)NCc1ccccc1	14.7*	-13.5	0.5	-11.2	13.3	-1.7
O=C(c1cccc(C(F)(F)F)c1)N1CCCCCC1	-0.8	-4.1	-0.1	-7.3	-4.8	-1.7
Cc1sc2ncnc(N3CCC(C(=O)NNC(=O)COc4ccc(Cl)cc4)CC3)c2c1C	-8.1	15.1	20.9	2.8	-17.6	7.0
CC(=O)c1ccc(S(=O)(=O)N2CCN(CC(=O)Nc3ccccc3C(=O)NC3CC3)CC2)cc1	-7.3	17.5	13.7	5.6	-16.9	1.5
COc1ccc(CCNC(=O)COC(=O)C2CC2)cc1OC	2.7	-13.1	0.9	-17.9	20.1*	0.2
CCC(C)N(C)Cc1cccc(C2(O)CCN(S(=O)(=O)c3ccc(F)c(C)c3)CC2)c1 (configuration not stated)	-40.5	20.0	0.3	66.2*	-19.4	-7.5
CCCSCCCNC(=O)c1ccc(NC(=O)C2=CSCCO2)cc1	-5.0	-1.1	4.0	4.2	0.8	-2.3
C[C@H](CO)N1C[C@H](C)[C@@H](CN(C)Cc2ccc(Oc3ccccc3)cc2)Oc2c(NC(=O)C3CC3)cccc2C1=O	-7.9	-0.4	11.0	38.2*	-7.7	-1.6
CN(C)CCC=C1c2ccccc2C=Cc2ccccc21	-18.6	98.7*	5.3	99.4*	-17.9	-0.1
CCCC(=O)OCCNc1cc(Sc2nccn2C)c2nonc2c1[N+](=O)[O-]	-3.6	20.9	2.4	36.5*	-9.9	-1.6
COc1ccc(OC(C)C(=O)Nc2cccc(OC)c2)cc1 (configuration not stated)	4.5	-11.8	0.4	-14.1	19.1*	-6.0
CCOC(=O)C1CCCN(C(=O)C2COc3ccccc3O2)C1 (configuration not stated)	-0.4	-1.7	0.6	-3.5	0.0	1.7
OC(c1cccs1)(c1cccs1)C1C[N+]2(CF)CCC1CC2 (configuration not stated)	-40.3	62.6*	1.2	68.5*	-14.8	-6.6
N#Cc1ccccc1COc1cccc2c1CCCC2O (configuration not stated)	1.6	7.8	1.7	5.6	-2.3	-2.7
Cc1cccc(C)c1NS(=O)(=O)c1ccc2c(c1)NC(=O)CO2	14.2	-22.6	1.0	-7.8	19.2*	0.1
CCC(CC)c1nnc(NC(=O)CCc2ccc(OC)cc2)s1	1.5	2.0	1.1	-12.8	5.0	8.0
COC(=O)c1sc2nc(C)c([N+](=O)[O-])c(C)c2c1N	45.9*	-6.6	15.7	17.8	4.1	-3.6
O=[N+]([O-])c1c(NCCCO)cc(Sc2nc3ccccc3s2)c2nonc12	-16.0	32.1*	15.8	74.9*	-15.8	0.4
C/C(=N\Nc1ccc(S(N)(=O)=O)cc1[N+](=O)[O-])c1cccnc1	-1.0	4.2	1.3	-3.9	7.9	1.7
COC(=O)C1=CN(Cc2cccs2)C=C(C(=O)OC)C1c1cccc(Cl)c1	-6.7	9.5	-1.2	7.6	-21.0	-10.1
COc1ccc2c(c1)c1c3n2CCN(C)C3=NCC1	15.2*	-2.2	1.1	-6.4	6.7	0.9
SMILES	CHRM4 PAM	CHRM5 antagonist	M4 ag	CHRM4 antagonist	CHRM5 PAM	M5 ag
CCNS(=O)(=O)c1ccc(CCC(=O)Nc2cc(Cl)ccc2Oc2ccccc2)cc1	-11.7	17.2	24.0	27.6*	-23.9	-0.4
COc1cccc(NC(=O)CSC2=C(C#N)C(c3ccco3)C3=C(CCCC3=O)N2)c1 (configuration not stated)	-0.9	6.3	3.0	-1.9	-8.9	-1.4
O=C(Nc1ccc(OCc2ccccc2)cc1)Nc1nnc([C@H]2C[C@H](O)[C@@H](CO)O2)s1	0.8	0.3	0.8	-4.8	0.1	1.6
CC(C)N(C(=S)Nc1cccc(S(=O)(=O)N(C)C)c1)c1ccccc1	2.2	3.3	0.9	-0.8	19.0*	5.0
CCOC(=O)c1sc(NC(=O)c2ccc(Cl)s2)cc1C	3.6	-1.4	1.2	-2.2	-2.6	1.3
CN(CCOc1ccc(Cl)cc1)C(=O)c1cc(-c2ccco2)nc2ccccc12	-10.4	27.8*	21.6	19.0	-26.4	1.6
CCC1=C(OC(=O)N(CC)CC)N2C(=O)OC(=NCC3CC3)[C@]2(Cc2ccccc2)[C@H]2C1=CC[C@H]1C(=O)NC(=O)[C@H]12	18.3	2.1	2.7	-13.3	-4.0	-1.4
O=C(NCc1nnc(SCC(=O)N2CCCC2)o1)c1cccc(C(F)(F)F)c1	-4.3	-6.5	24.8	-5.4	-1.3	-4.0
Cc1nc2ccc(NC(=O)c3ccc(Cl)c(S(=O)(=O)N(C)c4ccccc4)c3)cc2s1	-0.1	-1.6	2.7	-13.5	1.8	0.7
CC(=O)C1=C(C)NC(SCC(=O)c2ccc(Cl)c(Cl)c2)=C(C#N)C1c1ccco1 (configuration not stated)	14.3	-3.8	7.6	-7.3	-3.5	1.4
CCN(CC(=O)Nc1c(F)cccc1F)C(=O)/C=C/c1ccc(C)cc1	3.1	-3.2	1.4	-25.5	1.6	-0.6
COCc1ccc(CN2CCCC(CCC(=O)NCc3ccc(C)o3)C2)o1 (configuration not stated)	3.2	-7.1	0.8	-14.0	7.5	-0.9
CCN(CC(=O)Nc1ccc(N2CCOCC2)cc1)C(=O)COc1ccccc1OC	-0.4	-11.8	0.8	-4.0	7.8	0.4
CCCCCc1ccc(OCCCC[n+]2ccc(C)cc2)c(CCCCC)c1	-24.4	21.8	10.7	48.1*	-31.3	-16.8
COC(C[C@@H](O)[C@H](C)[C@@H](O)COCc1ccccc1)OC	-10.9	5.2	2.9	36.5*	-13.7	-2.6
Cc1ccc(-n2nc3c(=O)n(CCCC(=O)NCc4cccc(F)c4)nc(C)c3c2C)cc1	-0.6	-13.6	9.1	-17.1	4.4	-3.9
CC(OC(=O)Cn1cnc2c1c(=O)n(C)c(=O)n2C)C(=O)Nc1ccc(Cl)cc1 (configuration not stated)	15.7	1.5	3.3	-11.9	0.4	2.1
O=S(=O)(c1ccc(NC(=S)NCc2cccnc2)cc1)N1CCCCC1	-14.7	18.4	31.8	37.6*	-26.8	1.9
CC(C)[C@H](NC(=O)N1CC(=O)Nc2ccccc21)C(=O)N1CCC[C@@H]1C(=O)O	1.0	5.3	0.6	-2.9	1.2	2.5
